Assay results taken from ChEMBL document CHEMBL1154946, “Synthetic atpenin analogs: Potent mitochondrial inhibitors of mammalian and fungal succinate-ubiquinone oxidoreductase” (Bioorg Med Chem Lett, 2010).
Calls of active or inactive are those of the source. No cut-off for these calls is given here.

Legend:
[1] = Inhibition of Septoria nodorum sub-mitochondrial membrane SQR assessed as ubiquinol-dependent reduction of DCIP after 10 mins by spectrophotometry; design: species or system Parastagonospora nodorum
How it was run: (§1)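 Complex II (SQR) activity in sub-mitochondrial membranes from bovine heart or Septoria nodorum, run in plate format. 20 mM succinate serves as electron donor, with decyl ubiquinone as acceptor and DCIP as terminal dye acceptor. The reaction is started by adding succinate and runs 10 min. Read-out is spectrophotometric, giving IC50.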

Parastagonospora nodorum [2] = assay: Antifungal activity against Septoria nodorum at 200 ppm; type: functional, organism-based
[3] = Inhibition of bovine heart sub-mitochondrial membrane SQR assessed as ubiquinol-dependent reduction of DCIP after 10 mins by spectrophotometry; design: species or system Bos taurus; how it was run: as §1
Parastagonospora nodorum [4] = assay: Antifungal activity against Septoria nodorum at 200 ppm by whole plant assay; type: functional, organism-based

CCCCC(CC)C(=O)c1c(O)nc(OC)c(OC)c1O (stereo not drawn)
IC50 [1]: 234 nM
Activity (Parastagonospora nodorum [2]): inactive
IC50 [3]: 125 nM
Activity (Parastagonospora nodorum [4]): inactive

COc1[nH]cc(C(=O)c2ccccc2Oc2ccccc2)c(=O)c1OC
IC50 [1]: > 30000 nM
Activity (Parastagonospora nodorum [2]): inactive
IC50 [3]: > 30000 nM
Activity (Parastagonospora nodorum [4]): inactive

COc1nc(O)c(C(=O)c2cccc(Oc3ccccc3)c2)c(O)c1OC
IC50 [1]: 2330 nM
Activity (Parastagonospora nodorum [2]): inactive
IC50 [3]: 112 nM
Activity (Parastagonospora nodorum [4]): inactive

COc1[nH]c(OC)c(C(=O)c2ccc(Cl)cc2)c(=O)c1OC
IC50 [1]: > 30000 nM
Activity (Parastagonospora nodorum [2]): inactive
IC50 [3]: > 30000 nM
Activity (Parastagonospora nodorum [4]): inactive

CCC(C)C(=O)c1c[nH]c(OC)c(OC)c1=O (stereo not drawn)
IC50 [1]: > 30000 nM
Activity (Parastagonospora nodorum [2]): inactive
IC50 [3]: > 30000 nM
Activity (Parastagonospora nodorum [4]): inactive

COc1nc(OC(C)=O)c(C(=O)c2ccc(Cl)cc2)c(OC(C)=O)c1OC
IC50 [1]: > 30000 nM
Activity (Parastagonospora nodorum [2]): inactive
IC50 [3]: > 30000 nM
Activity (Parastagonospora nodorum [4]): inactive

COc1[nH]cc(C(=O)c2ccccc2Cl)c(=O)c1OC
IC50 [1]: > 30000 nM
Activity (Parastagonospora nodorum [2]): inactive
IC50 [3]: > 30000 nM
Activity (Parastagonospora nodorum [4]): inactive

COc1[nH]cc(C(=O)c2ccc(-c3ccccc3)cc2)c(=O)c1OC
IC50 [1]: 2750 nM
Activity (Parastagonospora nodorum [2]): inactive
IC50 [3]: 795 nM
Activity (Parastagonospora nodorum [4]): inactive

CCCCCCCCCC(C)C(=O)c1c(O)nc(OC)c(OC)c1O (stereo not drawn)
IC50 [1]: 4 nM
Activity (Parastagonospora nodorum [2]): inactive
IC50 [3]: 3 nM
Activity (Parastagonospora nodorum [4]): inactive

COc1[nH]c(Br)c(C(=O)c2ccc(Cl)cc2)c(=O)c1OC
IC50 [1]: 1940 nM
Activity (Parastagonospora nodorum [2]): inactive
IC50 [3]: 1270 nM
Activity (Parastagonospora nodorum [4]): inactive

COc1nc(O)c(C(=O)C(c2ccccc2)c2ccccc2)c(O)c1OC
IC50 [1]: > 30000 nM
Activity (Parastagonospora nodorum [2]): inactive
IC50 [3]: 630 nM
Activity (Parastagonospora nodorum [4]): inactive

COc1nc(OS(C)(=O)=O)c(C(=O)c2ccc(Cl)cc2)c(OS(C)(=O)=O)c1OC
IC50 [1]: > 30000 nM
Activity (Parastagonospora nodorum [2]): inactive
IC50 [3]: > 30000 nM
Activity (Parastagonospora nodorum [4]): inactive

O=C(Nc1ccccc1-c1ccc(Cl)cc1)c1cccnc1Cl [BOSCALID]
IC50 [1]: 245 nM
IC50 [3]: 1790 nM

COc1nc(O)c(C(=O)C(C)CCC=C(C)C)c(O)c1OC (stereo not drawn)
IC50 [1]: 51 nM
Activity (Parastagonospora nodorum [2]): inactive
IC50 [3]: 5 nM
Activity (Parastagonospora nodorum [4]): inactive

COc1nc(O)c(C(=O)C(C)c2ccccc2)c(O)c1OC (stereo not drawn)
IC50 [1]: 299 nM
Activity (Parastagonospora nodorum [2]): inactive
IC50 [3]: 8 nM
Activity (Parastagonospora nodorum [4]): inactive

COc1[nH]cc(C(=O)c2ccc(Oc3ccccc3)cc2)c(=O)c1OC
IC50 [1]: 4080 nM
Activity (Parastagonospora nodorum [2]): inactive
IC50 [3]: 492 nM
Activity (Parastagonospora nodorum [4]): inactive

COc1ccc(C(=O)c2c[nH]c(OC)c(OC)c2=O)cc1
IC50 [1]: > 30000 nM
Activity (Parastagonospora nodorum [2]): inactive
IC50 [3]: > 30000 nM
Activity (Parastagonospora nodorum [4]): inactive

COc1[nH]c(=O)c(C(=O)[C@@H](C)C[C@H](C)[C@@H](Cl)CCl)c(O)c1OC [ATPENIN A5]
IC50 [1]: 11 nM
IC50 [3]: 4 nM

CCC(C)C(=O)c1c(O)nc(OC)c(OC)c1O (stereo not drawn)
IC50 [1]: 2580 nM
Activity (Parastagonospora nodorum [2]): inactive
IC50 [3]: 96 nM
Activity (Parastagonospora nodorum [4]): inactive

COc1[nH]c(C)c(C(=O)c2ccc(Cl)cc2)c(=O)c1OC
IC50 [1]: 14000 nM
Activity (Parastagonospora nodorum [2]): inactive
IC50 [3]: 13800 nM
Activity (Parastagonospora nodorum [4]): inactive

COc1nc(O)c(C(=O)C(C)Cc2ccc(C(C)(C)C)cc2)c(O)c1OC (stereo not drawn)
IC50 [1]: 24 nM
Activity (Parastagonospora nodorum [2]): inactive
IC50 [3]: 8 nM
Activity (Parastagonospora nodorum [4]): inactive

COc1[nH]cc(C(=O)c2cccc(Oc3ccccc3)c2)c(=O)c1OC
IC50 [1]: 2980 nM
Activity (Parastagonospora nodorum [2]): inactive
IC50 [3]: 454 nM
Activity (Parastagonospora nodorum [4]): inactive

COc1nc(O)c(C(=O)c2ccc(Cl)cc2)c(O)c1OC
IC50 [1]: > 30000 nM
Activity (Parastagonospora nodorum [2]): inactive
IC50 [3]: 326 nM
Activity (Parastagonospora nodorum [4]): inactive

COc1[nH]cc(C(=O)c2ccc3ccccc3c2)c(=O)c1OC
IC50 [1]: 20700 nM
Activity (Parastagonospora nodorum [2]): inactive
IC50 [3]: 12800 nM
Activity (Parastagonospora nodorum [4]): inactive

COc1nc(O)c(C(=O)C2CCCCC2)c(O)c1OC
IC50 [1]: 1780 nM
Activity (Parastagonospora nodorum [2]): inactive
IC50 [3]: 127 nM
Activity (Parastagonospora nodorum [4]): inactive

CCCCC(C)C(=O)c1c(O)nc(OC)c(OC)c1O (stereo not drawn)
IC50 [1]: 122 nM
Activity (Parastagonospora nodorum [2]): inactive
IC50 [3]: 20 nM
Activity (Parastagonospora nodorum [4]): inactive

COc1[nH]cc(C(=O)c2cccc(Cl)c2)c(=O)c1OC
IC50 [1]: > 30000 nM
Activity (Parastagonospora nodorum [2]): inactive
IC50 [3]: 6560 nM
Activity (Parastagonospora nodorum [4]): inactive

COc1[nH]cc(C(=O)c2ccc(Cl)cc2)c(=O)c1OC
IC50 [1]: 26700 nM
Activity (Parastagonospora nodorum [2]): inactive
IC50 [3]: 3400 nM
Activity (Parastagonospora nodorum [4]): inactive
